What was measured:
[1] = target: Dipeptidyl peptidase 4 (Rattus norvegicus) (UniProt P14740); experiment: Ex vivo percent inhibition of Dipeptidyl peptidase IV in rat plasma after 4 hr at 4 umol/kg peroral dose; assay type: functional, cell-free
[2] = target: Dipeptidyl peptidase 4 (Rattus norvegicus) (UniProt P14740); experiment: Ex vivo percent inhibition of Dipeptidyl peptidase IV in rat plasma after 30 min at 4 umol/kg peroral dose; assay type: functional, cell-free
[3] = target: Cytochrome P450 3A4 (Homo sapiens, UniProt P08684); experiment: Inhibitory concentration against Cytochrome 450 3A4; assay type: ADME
Chain of Cytochrome P450 3A4 (P08684 whole entry): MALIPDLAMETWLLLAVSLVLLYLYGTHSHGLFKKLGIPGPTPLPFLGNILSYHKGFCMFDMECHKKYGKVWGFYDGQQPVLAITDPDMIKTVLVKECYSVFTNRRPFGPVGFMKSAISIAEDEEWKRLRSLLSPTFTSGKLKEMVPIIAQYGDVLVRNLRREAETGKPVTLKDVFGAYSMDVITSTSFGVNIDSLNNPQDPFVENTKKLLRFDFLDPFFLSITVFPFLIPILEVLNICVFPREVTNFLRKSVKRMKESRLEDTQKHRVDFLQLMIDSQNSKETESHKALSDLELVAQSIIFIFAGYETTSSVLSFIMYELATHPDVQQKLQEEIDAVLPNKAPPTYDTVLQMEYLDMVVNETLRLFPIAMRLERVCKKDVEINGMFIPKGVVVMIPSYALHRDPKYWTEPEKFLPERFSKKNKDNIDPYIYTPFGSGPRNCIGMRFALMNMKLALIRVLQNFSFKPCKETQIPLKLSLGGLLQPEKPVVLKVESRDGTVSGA

[4] = target: Dipeptidyl peptidase 4 (Rattus norvegicus) (UniProt P14740); experiment: Ex vivo Dipeptidyl peptidase IV inhibition in rat plasma after 4 hr 4 umol/kg peroral dose; assay type: functional, cell-free
[5] = Oral bioavailability in rat; assay type: ADME, organism-based; conditions: in vivo
Summary of the method: (§1)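 Fasted adult male Sprague-Dawley rats (250–300 g), jugular-cannulated, given 10 mg/kg in water as iv bolus or oral gavage (n = 2 per route); serial heparinized blood to 12 h, plasma acetonitrile-precipitated and quantified by LC/MS. AUC by trapezoidal (oral) or log-linear (iv) integration; F = mean oral AUC / mean iv AUC.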

[6] = target: Dipeptidyl peptidase 4 (Rattus norvegicus) (UniProt P14740); experiment: Effective dose for inhibition of Dipeptidyl peptidase IV in prediabetic rat model after 6 hr; assay type: functional
Summary of the method: (§2)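 Fasted normal male Sprague-Dawley rats given oral doses; plasma (EDTA) taken 0.5, 2, 4 or 6 h postdose and DPP-IV activity read with fluorogenic Ala-Pro-AFC (0.1 mM, 50 mM Hepes/140 mM NaCl, ex 360/em 530 nm, initial 20 min rate). ED50 = 50% inhibitory dose from percent inhibition vs dose plot at each time point.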

[7] = target: Dipeptidyl peptidase 4 (Rattus norvegicus) (UniProt P14740); experiment: Effective dose for inhibition of Dipeptidyl peptidase IV in prediabetic rat model after 4 hr; assay type: functional; conditions: in the assay text read “fasted normal Sprague-Dawley rat” for “prediabetic rat model”; summary of the method: as §2
[8] = target: Dipeptidyl peptidase 4 (Rattus norvegicus) (UniProt P14740); experiment: Effective dose for inhibition of Dipeptidyl peptidase IV in prediabetic rat model after 2 hr; assay type: functional; conditions: in the assay text read “fasted normal Sprague-Dawley rat” for “prediabetic rat model”; summary of the method: as §2
[9] = target: Dipeptidyl peptidase 4 (Rattus norvegicus) (UniProt P14740); experiment: Effective dose for inhibition of Dipeptidyl peptidase IV in prediabetic rat model after 0.5 hr; assay type: functional; conditions: in the assay text read “fasted normal Sprague-Dawley rat model” for “prediabetic rat model”; summary of the method: as §2
[10] = Half life in rat; assay type: ADME; conditions: in vivo; summary of the method: as §1
[11] = target: Dipeptidyl peptidase 4 (Homo sapiens, UniProt P27487); experiment: In vitro inhibition constant against human Dipeptidyl peptidase IV
Chain of Dipeptidyl peptidase 4 (P27487 whole entry): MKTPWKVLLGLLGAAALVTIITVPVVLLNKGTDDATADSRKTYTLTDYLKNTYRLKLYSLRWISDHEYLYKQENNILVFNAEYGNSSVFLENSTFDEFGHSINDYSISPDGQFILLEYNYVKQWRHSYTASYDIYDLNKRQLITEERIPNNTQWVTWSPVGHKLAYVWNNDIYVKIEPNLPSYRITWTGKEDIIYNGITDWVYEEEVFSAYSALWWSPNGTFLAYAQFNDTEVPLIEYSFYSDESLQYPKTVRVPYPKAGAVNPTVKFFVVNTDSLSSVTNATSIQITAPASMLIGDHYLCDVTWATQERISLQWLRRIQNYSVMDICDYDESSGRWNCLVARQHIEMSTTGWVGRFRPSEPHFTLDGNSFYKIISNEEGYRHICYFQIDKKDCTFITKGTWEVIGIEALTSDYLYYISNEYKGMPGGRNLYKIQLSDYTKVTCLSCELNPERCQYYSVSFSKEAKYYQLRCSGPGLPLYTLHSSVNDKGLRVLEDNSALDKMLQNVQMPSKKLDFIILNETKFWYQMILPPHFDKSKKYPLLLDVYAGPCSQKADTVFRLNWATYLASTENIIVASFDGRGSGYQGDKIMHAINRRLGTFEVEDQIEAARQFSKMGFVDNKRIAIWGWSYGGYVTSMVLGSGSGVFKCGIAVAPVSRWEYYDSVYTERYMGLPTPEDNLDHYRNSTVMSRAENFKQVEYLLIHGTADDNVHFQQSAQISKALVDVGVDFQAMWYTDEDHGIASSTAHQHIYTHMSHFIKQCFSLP
Summary of the method: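 Recombinant human DPP-IV expressed in CHO-DG44 cells, purified by anion exchange, gel filtration and MonoQ. […] IC50 from Hill fit (Morrison where needed), converted to Ki assuming competitive inhibition; mean ± SEM, ≥ triplicate.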

Chain of Dipeptidyl peptidase 4 (Rattus norvegicus) (P14740 whole entry, looked up): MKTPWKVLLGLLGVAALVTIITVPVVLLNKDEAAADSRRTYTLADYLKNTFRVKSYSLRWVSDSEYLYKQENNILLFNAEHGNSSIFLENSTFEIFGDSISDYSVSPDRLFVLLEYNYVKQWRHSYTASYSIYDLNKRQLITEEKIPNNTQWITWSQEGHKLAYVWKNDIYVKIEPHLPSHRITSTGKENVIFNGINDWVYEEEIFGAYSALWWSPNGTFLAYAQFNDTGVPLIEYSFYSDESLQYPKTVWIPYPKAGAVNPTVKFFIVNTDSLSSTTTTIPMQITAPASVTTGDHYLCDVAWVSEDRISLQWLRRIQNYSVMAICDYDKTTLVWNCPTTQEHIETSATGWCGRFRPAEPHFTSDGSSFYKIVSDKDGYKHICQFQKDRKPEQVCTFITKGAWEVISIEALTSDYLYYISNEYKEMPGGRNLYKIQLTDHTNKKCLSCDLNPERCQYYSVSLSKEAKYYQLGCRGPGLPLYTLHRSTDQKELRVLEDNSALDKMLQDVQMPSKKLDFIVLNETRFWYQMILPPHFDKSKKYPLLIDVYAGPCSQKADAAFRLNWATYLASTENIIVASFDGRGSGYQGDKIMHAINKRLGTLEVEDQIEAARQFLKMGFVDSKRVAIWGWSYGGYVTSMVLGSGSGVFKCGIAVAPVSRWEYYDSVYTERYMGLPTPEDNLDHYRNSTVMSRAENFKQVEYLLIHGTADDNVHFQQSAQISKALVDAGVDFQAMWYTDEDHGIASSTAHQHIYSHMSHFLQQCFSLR

Structure (SMILES)	inhibition [1] [%]	inhibition [2] [%]	also measured
C=CC(CC)(CC)[C@H](N)C(=O)N1[C@H](C#N)C[C@@H]2C[C@@H]21	20	39	
C=CC1([C@H](N)C(=O)N2[C@H](C#N)C[C@@H]3C[C@@H]32)CCCCC1	60	76	
N#C[C@@H]1C[C@@H]2C[C@@H]2N1C(=O)[C@@H](N)C12CC3CC(CC(C3)C1)C2		84	IC50 [3]: 20 µM; inhibition [4]: 83%; bioavailability [5]: 2%
N#C[C@@H]1C[C@@H]2C[C@@H]2N1C(=O)[C@@H](N)C12CC3CC(CC(O)(C3)C1)C2 [SAXAGLIPTIN ANHYDROUS]		87	ED50 ([6]; in the assay text read “fasted normal Sprague-Dawley rat model” for “prediabetic rat model”): 0.5 µmol/kg; inhibition [4]: 87%; ED50 [7]: 0.3 µmol/kg; ED50 [8]: 0.2 µmol/kg; ED50 [9]: 0.12 µmol/kg; bioavailability [5]: 75%; half-life [10]: 2.1 h
CCC1([C@H](N)C(=O)N2[C@H](C#N)C[C@@H]3C[C@@H]32)CCCC1	44	40	
N#C[C@@H]1C[C@@H]2C[C@@H]2N1C(=O)[C@@H](N)C12CC3CC(O)(CC(O)(C3)C1)C2		62	inhibition [4]: 57%
C=CC1([C@H](N)C(=O)N2[C@H](C#N)C[C@@H]3C[C@@H]32)CCCC1	64	71	Ki [11]: 0.0039 µM; bioavailability [5]: 5.3%
C=CC(C)(C)[C@H](N)C(=O)N1[C@H](C#N)C[C@@H]2C[C@@H]21	10	13	
N#C[C@@H]1C[C@@H]2C[C@@H]2N1C(=O)[C@@H](N)C1(CO)CCCC1	56	69	ED50 ([6]; in the assay text read “fasted normal Sprague-Dawley rat” for “prediabetic rat model”): 11 µmol/kg; ED50 [7]: 5 µmol/kg; ED50 [8]: 3.2 µmol/kg; ED50 [9]: 0.4 µmol/kg; bioavailability [5]: 59%
CCC(C)(C)[C@H](N)C(=O)N1[C@H](C#N)C[C@@H]2C[C@@H]21	0	0	
C=CC1([C@H](N)C(=O)N2[C@H](C#N)C[C@@H]3C[C@@H]32)CCC1	32	42	
N#C[C@@H]1C[C@@H]2C[C@@H]2N1C(=O)[C@@H](N)C1(CO)CCC1	17	36	
N#C[C@@H]1C[C@@H]2C[C@@H]2N1C(=O)[C@@H](N)C1(CO)CCCCC1	8	17	
N#C[C@@H]1C[C@@H]2C[C@@H]2N1C(=O)[C@@H](N)C12CC3CC(CC(F)(C3)C1)C2		80	inhibition [4]: 61%
C=CC1([C@H](N)C(=O)N2[C@H](C#N)C[C@@H]3C[C@@H]32)CCCCCC1	66	77	

From ChEMBL document CHEMBL1140346 (J Med Chem, 2005)
